Assay results gathered from unrelated publications.
Each line is one published result; the experiments were not run side by side.
Target: MAP/microtubule affinity-regulating kinase 3 (MARK3, Homo sapiens, UniProt P27448)

Structure (SMILES)	observed	action	technique	concentration	quantity	result
NS(=O)(=O)c1ccc(CNc2nc(Nc3cccc(NC(=O)N4CCCC4)c3)ncc2Br)cc1	enzyme activity	inhibitor	radiometric	1 µM	remaining activity	63%
CN(c1ncccc1CNc1nc(Nc2ccc3c(c2)CC(=O)N3)ncc1C(F)(F)F)S(C)(=O)=O	enzyme activity	inhibitor	–	1 µM	inhibition	83.5%
Cn1nc(C(F)(F)F)cc1-c1cnc(N2CCc3cc(S(=O)(=O)Nc4c(F)cc(Cl)cc4F)cc(N4CCCC4=O)c32)nc1	binding	–	competition with immobilised ligand	1 µM	remaining binding	12%
CS(=O)(=O)Nc1cccc(-c2csc(NC(=O)CSc3nc4nccnc4c(=O)n3CCc3ccccc3)n2)c1	enzyme activity	inhibitor	–	10 µM	inhibition	1%
CN(C)C(=O)Cn1cc(-c2nc(C3(c4ccc(-c5cnc(N)nc5)cc4)CC3)no2)cn1	cell-free assay	–	competition with immobilised ligand	1 µM	remaining binding	100%
CCN(CC)CCNC(=O)c1c(C)[nH]c(/C=C2\C(=O)Nc3ccc(F)cc32)c1C	cell-free assay	–	–	0.5 µM	remaining signal	30.4%
Cc1nn(CC(F)(F)F)cc1Nc1ncc(C2CC2)c(NCCc2c[nH]cn2)n1	enzyme activity	inhibitor	radiometric	1 µM	remaining activity	96%
CC(=O)N1CCC(c2ccc(C(=O)NC(=N)N)cc2C(F)(F)F)CC1	cell-free assay	–	competition with immobilised ligand	1 µM	remaining binding	88%
O=C(NCCCNc1ccnc(Nc2cccc(NC(=O)N3CCCC3)c2)n1)C1CCC1	enzyme activity	inhibitor	radiometric	1 µM	remaining activity	92%
CN(C)c1ncnc(-c2ccc3nc(Nc4cc(CN5CCN(C(=O)CC(F)(F)F)CC5)ccn4)[nH]c3c2)c1Cl	cell-free assay	–	competition with immobilised ligand	1 µM	remaining binding	100%
COc1cccc2c(NCc3ccccc3)nc(-n3c(N)nc4ccccc43)nc12	target engagement in cells	inhibitor	chemoproteomics	20 mM	inhibition	-1%
COc1cc(/C=C/C(=O)CC(=O)/C=C/c2ccc(O)c(OC)c2)ccc1O	enzyme activity	inhibitor	–	1 µM	activity vs control	90%
FC(F)(F)Oc1cccc(-c2cnc3ccc(-c4ccncc4)nn23)c1	enzyme activity	inhibitor	radiometric	1 µM	activity vs control	91%
O=C(Nc1cnn(-c2csc(C(=O)NC3COC3)c2)c1)Nc1ccccc1Cl	enzyme activity	inhibitor	–	5 µM	remaining activity	98.2%
NS(=O)(=O)c1ccc(CNc2nc(Nc3cccc(CN4CCOCC4)c3)ncc2C2CC2)cc1	enzyme activity	inhibitor	radiometric	1 µM	remaining activity	109%
CCOC(=O)c1cc2cc(-c3cc(C(=O)NCc4ccc(C(=O)O)cc4)nn3C)ccc2[nH]1	cell-free assay	–	competition with immobilised ligand	0.1 µM	remaining binding	93%
Cc1nn(CC(F)(F)F)cc1Nc1nccc(NCCc2cnc[nH]2)n1	enzyme activity	inhibitor	radiometric	1 µM	remaining activity	126%
COc1cc2ncnc(Nc3ccc(Oc4ccccc4)cc3C)c2cc1OC	enzyme activity	inhibitor	–	1 µM	inhibition	8%
Cc1nn(CC(F)(F)F)cc1Nc1nccc(NCCCNC(=O)C2CCC2)n1	enzyme activity	inhibitor	radiometric	1 µM	remaining activity	126%
O=C1NC(=O)c2cc(Nc3ccc(F)cc3)c(Nc3ccc(F)cc3)cc21	cell-free assay	–	–	0.5 µM	remaining signal	90.8%
C[C@@H]1CN(c2cc(-c3n[nH]c4ccc(OC5(C)CC5)cc34)ncn2)C[C@H](C)O1	cell-free assay	–	competition with immobilised ligand	0.1 µM	remaining binding	73%
Cc1nn(CC(F)(F)F)cc1Nc1ncc(Br)c(NCCc2cnc[nH]2)n1	enzyme activity	inhibitor	radiometric	1 µM	remaining activity	68%
